Data on 7 compounds can be found in ChEMBL document CHEMBL1152618, “PET-compatible endothelin receptor radioligands: synthesis and first in vitro and in vivo studies” (Bioorg Med Chem, 2009).

Series [1] deals with T1, Endothelin receptor type B (Mus musculus, UniProt P48302).
T1 sequence (P48302 whole entry): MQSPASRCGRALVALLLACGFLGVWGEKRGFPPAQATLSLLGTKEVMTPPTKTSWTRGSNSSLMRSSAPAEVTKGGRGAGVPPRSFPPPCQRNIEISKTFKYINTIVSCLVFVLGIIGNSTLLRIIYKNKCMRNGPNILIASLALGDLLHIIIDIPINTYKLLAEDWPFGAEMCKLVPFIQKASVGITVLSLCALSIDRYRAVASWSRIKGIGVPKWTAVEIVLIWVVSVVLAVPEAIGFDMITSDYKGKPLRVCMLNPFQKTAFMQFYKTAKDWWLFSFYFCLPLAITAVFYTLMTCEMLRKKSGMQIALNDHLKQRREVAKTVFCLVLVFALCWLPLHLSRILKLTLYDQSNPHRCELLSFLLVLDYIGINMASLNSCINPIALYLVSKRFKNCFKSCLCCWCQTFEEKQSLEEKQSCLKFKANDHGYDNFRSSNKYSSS
In words: Displacement of [125I]ET1 from endothelin B receptor in DBA mouse microsomes. More on the design: species or system Microsome. The procedure, abridged: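 Ventricular microsomes from DBA mice were prepared by homogenization and differential centrifugation in EDTA/HEPES/benzamidine buffers (pH 7.4). 10 µg membranes were incubated with 40 pM [125I]ET-1 and competitor (10 pM–100 µM) in Tris-HCl/154 mM NaCl/ascorbic acid (pH 7.4) at 37 °C for 4 h. Samples were filtered on GF/B and gamma counted. A two-site nonlinear fit gave the low-affinity IC50, which was converted to Ki by Cheng–Prusoff (KD 208 pM).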

A short description of series [2]: Biodistribution in C57BL/6 mouse duodenal wall content assessed as drug uptake index at 0.3 to 1 mmol/kg, iv after 30 mins. Format: ADME, organism-based. The following applies: in vivo, 0.5 h, in the assay text read “0.3 to 1 nmol/kg” for “0.3 to 1 mmol/kg”. The procedure, abridged:
(§1)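 Adult C57BL/6 mice (male and female, 25–30 g), tail-vein cannulated under isoflurane/N2O/O2, allowed ~1 h recovery, conscious under light restraint. [18F]tracer 0.2–2.0 MBq (0.3–1.0 nmol/kg) given as iv bolus. Killed by iv pentobarbitone 200 mg/kg at 30 min. Duodenal contents were moved directly into weighed vials, and duodenal wall was blotted. Gamma counting. Uptake index = (cpm/g tissue)/(cpm injected/g body weight).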

Series [3] is described as follows: Drug level in C57BL/6 mouse bile at 6.6 MBq, iv after 3 to 4 mins. The following applies: in vivo. Format: ADME, organism-based. The procedure, abridged:
(§2)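 Female C57BL/6 mice (22–23 g) under isoflurane 2% anesthesia with tail-vein catheters were imaged two at a time in a quadHIDAC small-animal PET scanner. [18F]tracer (6.6 MBq in 100 µl, saline flush) was injected 30 s after acquisition start. List-mode data were collected for 2 h and reconstructed iteratively. Radioactivity (cps/ml) was read from ROIs over organs in five coronal planes.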

Series [4] deals with Rattus norvegicus. In words: Stability in Wistar rat assessed as compound remaining at 40 MBq, iv after 10 mins. Format: ADME, organism-based. To be noted: in vivo. An outline of the steps: (§3)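 Single rat given 40 MBq [18F]tracer as an iv tail-vein bolus. Blood (600–800 µl) was drawn from a tail-artery catheter at 2.5, 10, 20 and 60 min and centrifuged to plasma. Proteins were precipitated with ice-cold acetonitrile. Supernatant was spiked with 10 µg unlabeled reference and analyzed by radio-RP-HPLC.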

Series [5] relates to Plasma. Briefly: Protein binding in Wistar rat plasma at 19 MBq. In kind it is ADME, cell-free. The procedure, abridged:
(§4)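 Plasma from one anesthetized male Wistar rat (350 g), taken by cardiac puncture and stored at −20 °C overnight. 0.5 ml samples were incubated with 19 MBq [18F]tracer at 37 °C for 1, 2.5, 20 and 60 min. Protein was precipitated with ice-cold acetonitrile and centrifuged. Pellet and supernatant radioactivity were measured for protein binding. Supernatant was analyzed by gradient radio-RP-HPLC (C18, water/acetonitrile with 0.1% TFA).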

The subject of series [6] is Plasma. In words: Stability in C57BL/6 mouse plasma assessed as compound remaining after 5 mins. In kind it is ADME, cell-free. An outline of the steps:
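C57BL/6 mice (adult, both sexes) were prepared as for biodistribution and given [18F]tracer as a 100 µl tail-vein bolus. Killed by iv pentobarbitone at 5 or 20 min. Cardiac blood was centrifuged, and plasma from two mice was pooled. After acetonitrile protein precipitation, supernatant was spiked with 10 µg unlabeled reference and analyzed by radio-RP-HPLC.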

Series [7] is described as follows: Biodistribution in C57BL/6 mouse duodenal content assessed as drug uptake index at 0.3 to 1 mmol/kg, iv after 30 mins. In kind it is ADME, organism-based. To be noted: in vivo, 0.5 h, in the assay text read “0.3 to 1 nmol/kg” for “0.3 to 1 mmol/kg”. The procedure, abridged: as §1
The nature of series [8]: Drug level in C57BL/6 mouse urine at 6.6 MBq, iv after 5 to 60 mins. Format: ADME, organism-based. The following applies: in vivo. The procedure, abridged: as §2
The test system of series [9] is Plasma. In words: Stability in Wistar rat plasma assessed as compound remaining at 19 MBq. In kind it is ADME, cell-free. An outline of the steps: as §4
Series [10] concerns Plasma. Briefly: Stability in plasma assessed as compound remaining after 20 mins.
Series [11] relates to Rattus norvegicus. Briefly: Stability in Wistar rat assessed as compound remaining at 40 MBq, iv after 2.5 mins. In kind it is ADME, organism-based. To be noted: in vivo. An outline of the steps:
as §3

`COc1ccc(C2(O)OC(=O)C(c3ccc4c(c3)OCO4)=C2Cc2cc(OC)c(OC)c(OCCF)c2)cc1` (stereo unspecified): the affinity in series [1] corresponds to a Ki of 240 nM.
Same read-out and setting: to `COc1ccc(C2(O)OC(=O)C(c3ccc4c(c3)OCO4)=C2Cc2cc(OC)c(OC)c(OCCBr)c2)cc1` (stereo unspecified) belongs 170 nM; to `COc1cc(CC2=C(c3ccc4c(c3)OCO4)C(=O)OC2(O)c2ccc(OCCBr)cc2)cc(OC)c1OC` (stereo unspecified), 72 nM; to `COc1ccc(C2(O)OC(=O)C(c3ccc4c(c3)OCO4)=C2Cc2cc(OC)c(OC)c(OCCOS(=O)(=O)c3ccc(C)cc3)c2)cc1` (stereo unspecified), 1.26 nM.
In the case of `COc1ccc(C2(O)OC(=O)C(c3ccc4c(c3)OCO4)=C2Cc2cc(OC)c(OC)c(OCC[18F])c2)cc1` (stereo unspecified), the Drug uptake is 9 in series [2], 6000 cps/ml in series [3], 33 in series [7] and 200 cps/ml in series [8]. Besides, the Stability entry in series [4], in series [6], in series [9], in series [10] and in [11] was “Stable” in each case. Also, the PPB in [5] came out at 4.6%.
In turn, `COc1cc(CC2=C(c3ccc4c(c3)OCO4)C(=O)OC2(O)c2ccc(OCCOS(=O)(=O)c3ccc(C)cc3)cc2)cc(OC)c1OC` (stereo unspecified) yielded a Ki in series [1] of 96 nM.
On the same count and under the same terms, then `COc1cc(CC2=C(c3ccc4c(c3)OCO4)C(=O)OC2(O)c2ccc(OCCF)cc2)cc(OC)c1OC` (stereo unspecified), with 98 nM.
